CHOP inh: CHOP inhibition in unfolded protein response; inhibition, % at 10 µM; hit rate 3.8% among 220,000; CHO-K1 CHOP-promoter luciferase, tunicamycin-induced, 15-18 h;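 active = compounds that reduced the stress-induced luciferase reporter signal by more than about 70% of percent inhibition, limit read from the data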;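 also: 0% = tunicamycin plus vehicle and 100% = wells without tunicamycin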
Jurkat NFkB inh: lowers PMA/ionomycin-induced NF-kB signal in Jurkat cells; PMA/ionomycin-induced NF-kB luciferase reporter, luminescence; inhibition, % at 4 µM; hit rate 0.53% among 330,000; in the data active = inhibition above about 50%
UPR CHOP act: apoptotic UPR (CHOP) activation; CHO-CHOP luciferase reporter, luminescence; percent of tunicamycin response over DMSO baseline; activation, % at 10 µM; hit rate 0.34% among 330,000; AID 449763;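 active = at 10 µM dose, activation of 40% or more, normalized to positive control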;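 also: 100% = tunicamycin at 10 µg/mL and 0% = DMSO alone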
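Dosing – one dose, 10 µM in 0.5% DMSO · System – CHO-CHOP cells, stable luciferase reporter of PERK-eIF2a-CHOP signalling · Input – 500 cells/well · Control set – tunicamycin 10 µg/mL final as positive, DMSO-only wells as negative · Timing – 6 h compound treatment, 37 °C · Measure – % activation vs tunicamycin · Technique – luminescence read with Steady-Glo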
697 NFkB inh: lowers PMA/ionomycin-induced NF-kB signal in 697 B cells. 697 B-cell NF-kB luciferase reporter, 16 h. inhibition, % at 4 µM. hit rate 0.33% among 330,000; in the data active = inhibition above about 35%
XBP1 UPR activ: adaptive UPR (XBP1) activation. CHO-XBP1 luciferase reporter, IRE1-XBP1 UPR activation, luminescence; percent of tunicamycin response, DMSO as zero. activation, % at 20 µM. hit rate 0.33% among 330,000. AID 463104;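 active = versus positive control, 20 µM dose yields 30% or more activation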;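 also: 100% = tunicamycin at 10 µg/mL and 0% = DMSO only wells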
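Material: CHO-XBP1 cells stably carrying IRE1-XBP1-driven luciferase reporter / Amount: 1000 cells per well / Compound: 20 µM, 1% DMSO / Times: 6 h treatment, 37 °C / Detection: luciferase luminescence / Measure: % activation of reporter signal versus tunicamycin and DMSO controls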
Starred values were filed as active, the others as inactive; . = no result shown. The sample as a whole holds a higher share of hits than the screen did.

SMILES	CHOP inh	Jurkat NFkB inh	UPR CHOP act	697 NFkB inh	XBP1 UPR activ
Cc1noc(C)c1COc1ccc(C(=O)Nc2nnc(CC(C)C)s2)cc1	.	5.2	-1.2	-32.6	-4.7
Cc1ccc(OCc2ccc(C(=O)Nc3nc4ccccc4n3Cc3ccccc3)o2)c([N+](=O)[O-])c1	87.9*	0.2	-0.8	-13.9	1.2
O=c1[nH]c(SCc2cccc(Cl)c2)nc2ccccc12	38.4	-6.3	-1.5	10.2	-6.3
N#C/C(=N\Nc1cccc([N+](=O)[O-])c1)C(=O)c1ccc(Br)cc1	79.4*	5.4	1.7	-10.9	1.2
CCC1(C(=O)c2ccc(Cl)cc2)C2c3ccccc3OC(=O)C21C(=O)Nc1ccccc1 (stereo not given)	78.3*	-2.7	0.6	-4.2	-2.9
COc1ccc(C(=O)N/N=C/c2ccccn2)cc1OC	23.1	-6.2	1.9	6.3	2.1
CCOC(=O)C1=C(C)NC(=O)C(C#N)C1c1ccco1 (stereo not given)	70.5*	-5.2	-1.1	2.6	-1.1
c1ccc(-c2cc3ccccc3nc2N2CCCC2)cc1	14.5	1.3	-2.6	-14.3	-4.6
C#CCSc1nnc(-c2ccc([N+](=O)[O-])cc2)o1	-1.3	-25.3	6.5	-28.5	5.9
S=C(NCCC1=CCCCC1)Nc1ccc(Cl)cc1	81.2*	-27.1	4.5	-28.4	-0.8
Cc1ccc2c(c1)c1c(c(=O)n(-c3ccccc3C)c(=O)n1CC(=O)NCC1CCCO1)n2C (stereo not given)	.	15.5	-0.4	-5.8	-2.7
C=CCSc1n[nH]c2nc3c(c(=O)n12)C1(CCCC1)Cc1ccccc1-3	70.6*	10.3	-0.2	15.8	-3.5
O=[N+]([O-])c1ccc(COc2ccc(-c3[nH]ncc3-c3ccc(Cl)cc3)c(O)c2)cc1	81.5*	13.4	2.2	13.7	-0.1
c1ccc(OCCN2CCN(Cc3nc(-c4ccc5c(c4)OCO5)no3)CC2)cc1	10.2	-4.2	0.6	10.0	-0.3
CC(C)(C)OC(=O)N[C@@H](Cc1ccccc1)c1nnc(SCC(=O)c2ccc(Cl)cc2)o1	85.7*	7.7	1.4	-2.5	1.8
NC(N)=N/N=C/c1ccc(OCc2ccccc2)c(OCc2ccccc2)c1	.	14.4	62.6*	-5.9	0.2
Cc1ccc2c(COC(=O)c3n[nH]c4ccccc34)cc(=O)oc2c1	49.9	-78.5	3.4	-62.0	5.2
COc1ccc(C(=O)NNC(=S)NC(=O)c2ccc(OC)cc2)cc1	.	-2.4	-1.0	1.3	-2.6
COc1cccc(N(C(=O)Cn2nnc(-c3ccc(Cl)cc3)n2)C(C(=O)NCC2CCCO2)c2ccc(C)cc2)c1 (stereo not given)	80.4*	-6.3	1.4	14.2	3.9
CC(=O)c1sc(NC(=O)c2ccco2)nc1-c1ccccc1	8.5	-13.9	3.4	-62.9	4.0
Cn1c(N)c(C(=O)COC(=O)CCOc2ccc(C(C)(C)C)cc2)c(=O)n(C)c1=O	71.0*	-12.1	-1.3	-4.3	-1.1
CCOC(=O)c1c(C)[nH]c(C(=O)C(C)OC(=O)c2cccc(OCc3c(C)noc3C)c2)c1C (stereo not given)	80.2*	6.7	2.1	-12.3	-0.8
O=C(CC1S/C(=N/N=C/c2cccs2)NC1=O)Nc1ccc(Cl)cc1 (stereo not given)	93.8*	2.0	-0.2	14.6	9.5
COC(=O)c1ccc(NC(=O)CN2CCN(S(=O)(=O)c3ccc(Br)cc3)CC2)cc1	.	3.1	1.5	2.5	-1.2
CC(C)c1ccc(NC(=O)c2cc(S(=O)(=O)NCC3COc4ccccc4O3)ccc2F)cc1 (stereo not given)	81.0*	11.3	0.7	-4.3	-3.2
SMILES	CHOP inh	Jurkat NFkB inh	UPR CHOP act	697 NFkB inh	XBP1 UPR activ
COc1ccc2nc(/C(C#N)=C\c3ccc(C(=O)O)cc3)[nH]c2c1	6.8	0.6	0.5	12.3	-1.9
CCOc1cccc(C(=O)Nc2nnc(-c3ccco3)s2)c1	73.6*	-65.8	-2.3	-55.0	-6.2
Fc1ccc(N/N=C/c2ccncc2)c(F)c1	-4.9	-33.1	3.2	-1.5	1.6
COc1cccc(-n2nnnc2SCC(=O)N2CCCc3ccccc32)c1	70.2*	0.1	0.9	11.3	2.5
CCCCN(C)CCNC(=O)CCn1nc(-c2ccc(C)cc2)ccc1=O	.	-9.0	2.0	-10.7	0.1
CCCN1C(=O)/C(=C/c2ccc3c(c2)OCO3)NC1=S	-37.6	.	.	.	.
CC(C)CCSc1nc2c(c(=O)[nH]c(=O)n2C)n1CCc1ccccc1	88.3*	-13.0	0.1	-7.0	6.9
CCCCCCC(C)OC(=O)c1ccccc1C(=O)O (stereo not given)	-4.3	-12.5	1.6	-1.7	-6.4
O=C(CNC(=O)c1ccco1)OCc1cccc(Cl)c1	74.5*	3.5	-1.7	10.6	-0.6
Oc1cccc(-c2nc3ccc4ccccc4c3c3c2CCC3)c1	81.8*	-61.9	4.0	-142.0	2.8
O=C1N(CN2CCN(Cc3ccccc3)CC2)c2ccccc2C12OCCCO2	18.7	6.2	0.9	6.0	1.5

Screening data (PubChem)
